Most compounds without a hit are left out; they make up all but 4.5% or so of the library.
PfM18AAP inh = blocks P. falciparum M18 aspartyl aminopeptidase. AID 1822. inhibition, % at 7.35 µM. recombinant PfM18AAP, H-Glu-NHMec fluorogenic cleavage. 1.2% of 290,000 active;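 active = inhibition above the campaign mean inhibition over all tested compounds plus 3 SD, cut at about 28% in these data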;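 note: 0% = plate median of test compound wells and 100% = 2 mM ZnCl2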
p97 ATPase inh = inhibitors of human p97 ATPase. inhibition, % at 8 µM. AID 1481. 0.42% of 220,000 active. recombinant p97 ATPase, Kinase-Glo ATP luminescence, 3 h. P55072; in the data active = inhibition above about 15%;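 note: 0% = DMSO vehicle and 100% = wells lacking enzyme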
Target sequence (P55072 whole entry, looked up): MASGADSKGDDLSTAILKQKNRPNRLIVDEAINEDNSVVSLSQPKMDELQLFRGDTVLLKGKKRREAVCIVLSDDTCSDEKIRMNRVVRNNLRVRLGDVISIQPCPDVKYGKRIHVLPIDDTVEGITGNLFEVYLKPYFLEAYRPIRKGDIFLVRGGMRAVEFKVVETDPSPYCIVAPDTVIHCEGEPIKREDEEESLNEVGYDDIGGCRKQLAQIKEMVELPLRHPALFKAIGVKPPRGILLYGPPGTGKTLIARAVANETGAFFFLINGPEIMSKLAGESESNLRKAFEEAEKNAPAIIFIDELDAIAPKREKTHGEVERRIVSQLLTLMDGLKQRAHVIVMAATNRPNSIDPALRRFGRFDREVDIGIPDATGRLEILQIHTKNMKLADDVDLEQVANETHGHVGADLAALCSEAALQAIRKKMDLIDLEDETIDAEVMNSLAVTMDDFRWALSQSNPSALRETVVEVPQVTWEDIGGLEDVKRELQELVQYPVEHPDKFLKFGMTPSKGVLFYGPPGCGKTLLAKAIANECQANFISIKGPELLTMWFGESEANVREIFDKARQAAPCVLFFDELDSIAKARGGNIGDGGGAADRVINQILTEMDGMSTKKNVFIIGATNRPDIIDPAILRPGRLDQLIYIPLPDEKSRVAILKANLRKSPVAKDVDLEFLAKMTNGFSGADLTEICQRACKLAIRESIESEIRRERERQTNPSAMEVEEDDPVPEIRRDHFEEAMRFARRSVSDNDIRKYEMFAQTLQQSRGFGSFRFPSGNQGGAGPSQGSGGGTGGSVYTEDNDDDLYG
UPR CHOP act = activators of apoptotic arm of unfolded protein response (CHOP) | CHO-CHOP luciferase reporter, UPR activation, luminescence; percent of tunicamycin response over DMSO baseline | activation, % at 10 µM | 0.34% of 330,000 active | AID 449763;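 active = at 10 µM dose, activation of 40% or more, normalized to positive control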;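 note: 100% = tunicamycin at 10 µg/mL and 0% = DMSO alone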
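Evaluation: % reporter activation, DMSO baseline versus tunicamycin full activation; System: CHO-CHOP luciferase reporter cell line; Input: 500 cells/well; Incubation: 6 h compound treatment, 37 °C; Measured by: Steady-Glo luciferase luminescence; Dosing: one dose, 10 µM in 0.5% DMSO; Buffer or medium: F12 medium, 10% FBS; Benchmarks: positive tunicamycin 10 µg/mL, negative DMSO alone.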
CHOP inhibitor = CHOP inhibition in unfolded protein response; inhibition, % at 10 µM; AID 2732; 3.8% of 220,000 active; CHO-K1 CHOP-promoter luciferase, tunicamycin-induced, 15-18 h;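 active = compounds that reduced the stress-induced luciferase reporter signal by more than about 70% of percent inhibition, limit read from the data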;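 note: 0% = tunicamycin plus vehicle and 100% = wells without tunicamycin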
HCV NS3 hel inh = blocks Hepatitis C virus NS3 helicase unwinding. NS3 helicase DNA unwinding, Cy5 molecular beacon fluorescence. AID 1800. 0.56% of 290,000 active. inhibition, % at 10.9 µM;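 active = inhibition above the mean of all tested compounds plus 3 SD, set per campaign, cut at about 35% in these data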;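 note: 0% = DMSO wells and 100% = thioflavine S control wells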
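System: NS3 helicase fragment of HCV / Schedule: 1 h at 25 °C / Control set: DMSO alone as 0% and 110 µM thioflavine S as 100% / Reagent: Cy5/quencher beacon DNA duplex and ATP to start / Technique: Cy5 fluorescence / Replication: singlicate / Evaluation: % inhibition of end-to-start signal ratio versus controls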
UPR XBP1 act = adaptive UPR (XBP1) activation; CHO-XBP1 luciferase reporter, IRE1-XBP1 UPR activation, luminescence; percent of tunicamycin response, DMSO as zero; activation, % at 20 µM; 0.33% of 330,000 active; AID 463104;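 active = versus positive control, 20 µM dose yields 30% or more activation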;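 note: 100% = tunicamycin at 10 µg/mL and 0% = DMSO only wells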
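Material: IRE1-XBP1 luciferase reporter CHO line / Quantity: one thousand reporter cells per well / Buffer or medium: F12 with 10% serum / Compound: 20 µM single concentration, DMSO 1% / Times: 6 h treatment, 37 °C / Detection: Steady-Glo luciferase glow luminescence, 10 min after reagent addition / Benchmarks: tunicamycin high, DMSO low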
* = called active by the depositor; . = not tested or not shown.

SMILES	PfM18AAP inh	p97 ATPase inh	UPR CHOP act	CHOP inhibitor	HCV NS3 hel inh	UPR XBP1 act
O=C(O)c1ccc(NC(=O)c2ccc3c(c2)C(=O)N(c2ccccc2)C3=O)cc1	-10	.	4	.	1	1
CCOC(=O)c1c2ccc(OCC(=O)N/N=C/c3ccccc3C(F)(F)F)cc2n2ccccc12	-7	-1	.	96*	-1	.
Cc1ccc(-c2cc(-c3ccccc3[N+](=O)[O-])[nH]n2)c(O)c1	15	0	4	94*	-16	5
COc1ccc(/C=C/C(=O)Nc2cccc(S(=O)(=O)NC3=NCCCCC3)c2)cc1OC	.	.	3	.	.	-1
COc1ccccc1CCNCc1ccc(OC)c(OCc2ccccc2)c1	6	1	2	82*	-67	0
Cc1nn(-c2ccc(F)cc2)c(Cl)c1/C=C1\C(=O)Nc2ccccc21	2	0	1	94*	0	2
O=C(CNC(=O)c1ccc(Cl)cc1Cl)OCCCn1c(=O)[nH]c2ccccc21	.	.	1	.	.	-1
CCC(=N\NC(=O)COc1ccccc1OC)/C(CC)=N/NC(=O)COc1ccccc1OC	.	.	0	.	.	1
Nc1c(C(=O)NCc2ccccc2)c2nc3ccccc3nc2n1CCCN1CCOCC1	9	-4	2	102*	-41	0
Cc1cccc(C)c1OCCn1nc(C(=O)O)c2ccccc2c1=O	-2	-7	-2	72*	-2	1
O=S(=O)(NC1CC1)c1ccc(S(=O)(=O)N2CCCc3ccccc32)cc1	0	-5	-2	73*	-5	-1
COc1ccc(/C=N/Nc2snc(SC)c2C#N)cc1OC	8	1	9	76*	8	15
CC1CCCN(C(=O)Cc2cn(Cc3cccc(Cl)c3)c3ccccc23)C1 (stereo unspecified)	2	-2	-1	76*	-4	0
CC(=O)Nc1ccc(N=Cc2c(O)c3ccccc3oc2=O)cc1	-3	.	17	.	-1	14
Cc1ccc(S(=O)(=O)N2CCC(=O)N(CCOCc3cccc(C(F)(F)F)c3)CC2)cc1	2	-2	0	79*	-7	2
COc1ccc(Oc2ccc(/C=C/C(=O)c3ccc(O)cc3)cc2[N+](=O)[O-])cc1	2	2	13	86*	-9	4
COc1ccccc1/C=C1\SC(=S)N(CC(=O)Nc2nnc(C)s2)C1=O	8	-3	-1	72*	14	-3
O=C(NC(c1ccc(Cl)cc1)c1c(O)ccc2ccccc12)c1ccccc1 (stereo unspecified)	3	0	.	85*	15	.
Cc1cc(C(=O)N(C)CC(=O)Nc2ccc(F)c(F)c2F)no1	4	.	-2	.	10	1
CN(CC(O)COc1ccccc1F)C1CCCCC1 (stereo unspecified)	0	-2	-1	12	2	-1
O=C(O)COc1ccccc1/C=N/NC(=O)CSc1nnc(SCc2cccc3ccccc23)s1	3	-2	1	2	2	-2
Cc1ccsc1/C=N/n1c(C2CCCCC2)n[nH]c1=S	12	0	0	84*	-3	0
Cc1c(C(=O)NCc2cccnc2)oc2ccc(S(=O)(=O)N3CC(C)CC(C)C3)cc12 (stereo unspecified)	-3	-4	-2	102*	4	1
CCOC(=O)/C(N=Nc1ccc(Cl)cc1)=C(/O)c1ccc([N+](=O)[O-])cc1	6	1	4	86*	-7	1
Cc1ccc(C(=O)NCCOc2ccc(Cl)cc2)cc1	-2	.	4	.	-10	4
SMILES	PfM18AAP inh	p97 ATPase inh	UPR CHOP act	CHOP inhibitor	HCV NS3 hel inh	UPR XBP1 act
N=C1SCC(=O)N1/N=C/c1ccccc1	-4	3	2	6	-2	5
Cc1onc(-c2ccccc2)c1C(=O)NC(=S)NNC(=O)c1ccc(O)cc1O	30*	9	0	57	5	0
O=C(Nc1nnc(SCC(=O)N2CCCCC2)s1)c1c(F)cccc1F	6	.	3	.	8	-1
Cc1oc2c(c(C)cc3oc(=O)c(CC(=O)N[C@@H](C)C(=O)O)c(C)c32)c1C	-1	.	0	.	11	-1
O=C(COC(=O)C1CC2CCCC(C1)C2=O)NNC(=O)c1ccc([N+](=O)[O-])cc1 (stereo unspecified)	.	.	0	.	.	-1
COc1ccc(-c2nc(N)ncc2-c2csc(C)n2)c(O)c1	7	6	0	73*	0	0
O=[N+]([O-])c1ccc(C(=S)N2CCN(c3ccc(F)cc3)CC2)cc1	14	0	-1	7	-14	25
Cc1nn(C(=O)c2ccco2)c(C)c1Sc1ccc(Cl)cc1	-8	4	4	73*	-1	-2
CCCCNC(=S)NNC(=O)c1c(Cl)c(C)nn1C	-1	4	2	-15	1	-2
COc1ccc2nc(SCC(=O)N(C)C3CCCCC3)[nH]c2c1	.	.	0	.	.	-1
Cc1ccc(NC(=O)CCC(=O)Nc2nnc(C3CCCCC3)s2)cc1	20	.	-1	.	19	-2
Cc1ccccc1CSc1ccc2nnc(-c3ccccn3)n2n1	-11	0	0	20	-11	-4
Cc1ccc(C)c(NC(=O)CN(C)C(=O)[C@@H](NC(=O)c2ccc(C(C)(C)C)cc2)C(C)C)c1	-8	0	-1	83*	4	-4
S=C(NCCCc1ccccc1)Nc1ccc(Cl)cc1	2	-6	1	77*	-11	2
O=C(NC1CCCCCC1)c1cc2n(n1)C(C(F)(F)F)CC(c1ccco1)N2 (stereo unspecified)	-4	-8	-3	74*	-1	-2
N#Cc1c(NC(=O)/C=C/c2ccco2)sc2c1CCCC2	1	8	.	23	34	.
Cc1cccc(N2CCN(c3ccc(N4C(=O)CCCC4=O)cc3[N+](=O)[O-])CC2)c1C	0	-6	0	84*	5	-2
CCOC(=O)[C@H]1[C@H]2COc3ccc(OC)cc3[C@@H]2N2C(=O)c3cc(F)c(F)cc3NC(=O)[C@@]12C	.	.	4	.	.	-2
COc1ccc(OCC(=O)O/N=C(\N)Cc2ccc(Cl)cc2Cl)cc1	4	0	0	81*	-7	-2
Cc1nc2c(C(=O)NCCc3ccccc3Cl)c[nH]n2c(=O)c1Cl	-1	1	3	-16	-24	-6
O=C(Nc1cccnc1)/C(N=Nc1c(Cl)cccc1Cl)=C(\O)c1ccccc1	0	-4	0	12	12	3

Source: PubChem BioAssay (several laboratories)
